Measured values published in ChEMBL document CHEMBL1151991, “Cytotoxic guanidine alkaloids from Pterogyne nitens” (J Nat Prod, 2009).
Values after ≈ are worked out from the molar mass of the structure shown.

system: MDA-MB-435; test: Cytotoxicity against human MDA-MB-435 cells after 3 days by MTT assay; assay type: functional, cell-based; settings: MDA-MB-435, 72 h
Summary of the method: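 Seeded at 10^5 cells/well (adherent) or 0.3 × 10^6 cells/well (suspension). Medium then replaced by 0.5 mg/mL MTT for 3 h, formazan dissolved in DMSO, absorbance read. IC50 by modified NCI protocol.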

SMILES | IC50
CC(C)=CCN=C(N)N [GALEGINE] | > 5 µg/mL
CC(C)=CCC/C(C)=C/CN=C(N)N [NITENSIDINE D] | > 5 µg/mL
CC(C)=C/C=C/C1(C)CCN=C(N)N1 (stereo not given) [NITENSIDINE E] | > 5 µg/mL
CC(C)=CCNC(=N)NCC=C(C)C [PTEROGYNIDINE] | > 5 µg/mL
CC(C)=CCN(CC=C(C)C)C(=N)N [PTEROGYNINE] | > 5 µg/mL

system: SF-295; test: Cytotoxicity against human SF295 cells after 3 days by MTT assay; assay type: functional, cell-based; settings: SF-295, 72 h
Summary of the method: (§1)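 Cells kept in RPMI-1640 with 10% fetal calf serum, 2 mM glutamine, streptomycin and penicillin at 37 °C, 5% CO2. Seeded at 10^5 cells/well (adherent) or 0.3 × 10^6 cells/well (suspension). […] Medium then replaced by 0.5 mg/mL MTT for 3 h, formazan dissolved in DMSO, absorbance read. IC50 by modified NCI protocol.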

SMILES | IC50
CC(C)=CCN=C(N)N [GALEGINE] | > 5 µg/mL
CC(C)=CCC/C(C)=C/CN=C(N)N [NITENSIDINE D] | > 5 µg/mL
CC(C)=C/C=C/C1(C)CCN=C(N)N1 (stereo not given) [NITENSIDINE E] | 4.9 µg/mL (≈ 25.3 µM)
CC(C)=CCNC(=N)NCC=C(C)C [PTEROGYNIDINE] | > 5 µg/mL
CC(C)=CCN(CC=C(C)C)C(=N)N [PTEROGYNINE] | > 5 µg/mL

system: HCT-8; test: Cytotoxicity against human HCT8 cells after 3 days by MTT assay; assay type: functional, cell-based; settings: HCT-8, 72 h; summary of the method: as §1

SMILES | IC50
CC(C)=CCN=C(N)N [GALEGINE] | > 5 µg/mL
CC(C)=CCC/C(C)=C/CN=C(N)N [NITENSIDINE D] | > 5 µg/mL
CC(C)=C/C=C/C1(C)CCN=C(N)N1 (stereo not given) [NITENSIDINE E] | > 5 µg/mL
CC(C)=CCNC(=N)NCC=C(C)C [PTEROGYNIDINE] | > 5 µg/mL
CC(C)=CCN(CC=C(C)C)C(=N)N [PTEROGYNINE] | > 5 µg/mL

system: HL-60; test: Cytotoxicity against human HL60 cells after 3 days by MTT assay; assay type: functional, cell-based; settings: HL-60, 72 h; summary of the method: as §1

SMILES | IC50
CC(C)=CCN=C(N)N [GALEGINE] | > 5 µg/mL
CC(C)=CCC/C(C)=C/CN=C(N)N [NITENSIDINE D] | > 5 µg/mL
CC(C)=C/C=C/C1(C)CCN=C(N)N1 (stereo not given) [NITENSIDINE E] | 3.6 µg/mL (≈ 18.6 µM)
CC(C)=CCNC(=N)NCC=C(C)C [PTEROGYNIDINE] | > 5 µg/mL
CC(C)=CCN(CC=C(C)C)C(=N)N [PTEROGYNINE] | > 5 µg/mL
